Experimental findings from ChEMBL document CHEMBL4024768, “Discovery and Optimization of Thiazolidinyl and Pyrrolidinyl Derivatives as Inhaled PDE4 Inhibitors for Respiratory Diseases” (J Med Chem, 2017) are described below.

The IC50 is the point on the concentration scale where inhibition reaches its midpoint. As a reminder, the inhibition in vivo is the change of the read-out against control, counted positive when it falls. As usually defined, the MRT last is the average time that molecules of a dose stay in the body. As a reminder, the ED50 is the dose that gives a 50% effect, or the effect in half of the subjects. Low values mean greater potency, high ones weaker potency.

The source made the active and inactive calls. The calls are words filed in the database; no cut-off is given here.

Series [1] deals with Lung. The series can be described thus: Drug uptake in Sprague-Dawley rat lung at 1 umol/kg, it administered as micronized powder measured at 24 hrs post dose by electrospray LC-MS analysis. Format: ADME, tissue-based. The settings on record: in vivo, inhaled_or_intranasal. An outline of the steps:
(§1)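 Sprague-Dawley rats (250−400 g) dosed intratracheally with micronized dry powder blended with coarse lactose, delivered by insufflator under isoflurane anaesthesia. Blood collected in heparinized tubes and spun at 1200g for 15 min. Lung sampled at 0.25, 1, 2, 4, 8, 16 and 24 h, n = 3 per time point.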

The nature of series [2]: Inhibition of PDE4 in human U937 cell lysates assessed as residual cAMP after 2.5 mins by LANCE assay. Background: Time-resolved FRET reads energy transfer from a long-lived donor to a nearby acceptor.
The subject of series [3] is Rattus norvegicus. The series can be described thus: Anti-inflammatory activity in OVA-induced airway inflammation Brown Norway rat model assessed inhibition of eosinophils recruitment in bronchoalveolar lavage fluid at 0.1 umol/kg administered intratracheally as powder formulation 2 hrs before aerosolized OVA challenge measured at 24 hrs post aerosolized OVA challenge. Format: functional. The settings on record: inhaled or nasal. An outline of the steps: (§2)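 Male Brown Norway rats sensitized i.p. with OVA (1 mg/rat) plus Al(OH)3 (100 mg/rat) in saline on 3 consecutive days. Challenged 2–3 weeks later with nose-only 1% OVA aerosol for 30 min. Lactose-blended dry powder (10 mg/kg total powder) insufflated intratracheally; dose taken from needle weight difference. BAL with 3 × 4 mL HBSS/EDTA/HEPES at 24 h; total and differential counts by automated counter. ED50 from fitted dose–response curve.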

Series [4] is described as follows: Metabolic stability in human plasma assessed as compound remaining at 1 uM measured after 60 mins in presence of NADPH by LC-MS/MS analysis. Format: ADME, cell-free. The settings on record: read-out: Stability.
The next series deals with Cytochrome P450 2C19 (Homo sapiens, UniProt P33261). Put plainly: Binding affinity to human liver microsomes CYP2C19 at 1 uM. The format is ADME. The essentials:
(§3)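 Off-target screening panel of about 400 receptors, enzymes and ion channels, run at 1 μM. Result expressed as % binding.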
On the technique in general: Microsomes from liver hold many membrane-bound enzymes, among them those of drug oxidation.

The nature of series [5]: MRTlast in Sprague-Dawley rat plasma at 1 umol/kg, it administered as micronized powder measured up to 24 hrs post dose by electrospray LC-MS analysis. The settings on record: inhaled or intranasal. The format is ADME, cell-free. The essentials:
as §1

For series [6], the system named is Rattus norvegicus. The series can be described thus: Anti-inflammatory activity in OVA-induced airway inflammation Brown Norway rat model assessed inhibition of eosinophils recruitment in bronchoalveolar lavage fluid administered intratracheally as powder formulation 2 hrs before aerosolized OVA challenge measured at 24 hrs post aerosolized OVA challenge. Format: functional. The settings on record: for ED50: inhaled or nasal. An outline of the steps: as §2

For series [7], the system named is Lung. The series can be described thus: AUClast in Sprague-Dawley rat lung at 1 umol/kg, it administered as micronized powder measured up to 24 hrs post dose by electrospray LC-MS analysis. The settings on record: in vivo, inhaled_or_intranasal. Format: ADME, tissue-based. The essentials:
as §1

Series [8] is described as follows: Stability in human hepatocytes assessed as parent compound remaining at 10 uM after 60 mins by LC-MS/MS analysis. The format is ADME, cell-based, Hepatocyte. The settings on record: read-out: Stability. An outline of the steps:
(§4)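 Pooled mixed-sex cryopreserved human hepatocytes (1 million cells/mL) in Leibovitz L-15 at 37 °C, compound at 10 μM in duplicate. Sampled at 0 and 60 min. Protein-free supernatant evaporated under nitrogen, reconstituted in mobile phase and analysed by LC−MS/MS. Cell-free medium incubation for 60 min as control.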

Series [9] concerns Rattus norvegicus. The series can be described thus: Anti-inflammatory activity in OVA-induced airway inflammation Brown Norway rat model assessed inhibition of inflammatory cell infiltration in bronchoalveolar lavage fluid at 1 umol/kg administered intratracheally as powder formulation 2 hrs before aerosolized OVA challenge measured at 24 hrs post aerosolized OVA challenge. The format is functional. An outline of the steps:
as §2

For series [10], the species on record is Rattus norvegicus. Put plainly: Binding affinity to rat imidazoline I2 receptor. The essentials:
as §3

Series [11] deals with T1, Amine oxidase [flavin-containing] A (Homo sapiens, UniProt P21397).
T1 sequence (P21397 whole entry): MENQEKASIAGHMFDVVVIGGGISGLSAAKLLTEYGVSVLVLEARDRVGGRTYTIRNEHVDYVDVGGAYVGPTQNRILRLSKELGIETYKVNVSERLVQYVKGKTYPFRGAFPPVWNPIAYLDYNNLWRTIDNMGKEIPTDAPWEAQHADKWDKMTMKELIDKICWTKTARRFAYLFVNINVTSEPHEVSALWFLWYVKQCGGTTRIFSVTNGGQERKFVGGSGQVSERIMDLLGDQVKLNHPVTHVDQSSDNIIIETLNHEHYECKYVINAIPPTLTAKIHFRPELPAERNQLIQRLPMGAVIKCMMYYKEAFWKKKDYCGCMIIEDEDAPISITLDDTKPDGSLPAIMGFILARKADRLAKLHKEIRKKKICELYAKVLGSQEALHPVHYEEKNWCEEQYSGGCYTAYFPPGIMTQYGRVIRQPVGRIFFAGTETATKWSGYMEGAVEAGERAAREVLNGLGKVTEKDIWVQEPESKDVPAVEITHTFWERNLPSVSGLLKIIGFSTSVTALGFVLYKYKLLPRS
Put plainly: Binding affinity to human monoamine oxidase A at 1 uM. An outline of the steps: as §3

The nature of series [12]: Drug metabolism in human hepatocytes assessed as (S)-1-(3-(dimethylcarbamoyl)phenylsulfonyl)pyrrolidine-2-carboxylic acid metabolite formation at 10 uM after 60 mins by LC-MS/MS analysis. Format: ADME, cell-based, Hepatocyte. The settings on record: 1 h. The essentials:
as §4

For series [13], the target named is T2, Sterol O-acyltransferase 1 (Rattus norvegicus) (UniProt O70536).
T2 sequence (whole entry): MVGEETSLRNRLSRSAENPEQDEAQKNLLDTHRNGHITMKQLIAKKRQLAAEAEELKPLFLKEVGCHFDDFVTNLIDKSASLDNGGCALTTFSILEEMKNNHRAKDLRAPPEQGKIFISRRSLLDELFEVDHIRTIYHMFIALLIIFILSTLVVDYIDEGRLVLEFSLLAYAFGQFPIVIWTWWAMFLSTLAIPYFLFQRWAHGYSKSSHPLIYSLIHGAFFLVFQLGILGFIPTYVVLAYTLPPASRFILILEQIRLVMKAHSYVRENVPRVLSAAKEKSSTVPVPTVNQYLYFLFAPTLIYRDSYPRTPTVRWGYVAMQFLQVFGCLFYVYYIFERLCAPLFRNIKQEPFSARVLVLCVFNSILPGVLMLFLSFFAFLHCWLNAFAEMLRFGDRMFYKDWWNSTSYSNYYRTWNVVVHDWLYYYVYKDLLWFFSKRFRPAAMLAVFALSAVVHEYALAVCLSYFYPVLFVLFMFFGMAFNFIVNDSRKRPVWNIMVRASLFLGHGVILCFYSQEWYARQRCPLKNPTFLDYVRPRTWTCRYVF
The series can be described thus: Binding affinity to rat hepatic Acyl CoA-cholesterol acyltransferase at 1 uM. The essentials: as §3

Chain of Cytochrome P450 2C19 (P33261 whole entry): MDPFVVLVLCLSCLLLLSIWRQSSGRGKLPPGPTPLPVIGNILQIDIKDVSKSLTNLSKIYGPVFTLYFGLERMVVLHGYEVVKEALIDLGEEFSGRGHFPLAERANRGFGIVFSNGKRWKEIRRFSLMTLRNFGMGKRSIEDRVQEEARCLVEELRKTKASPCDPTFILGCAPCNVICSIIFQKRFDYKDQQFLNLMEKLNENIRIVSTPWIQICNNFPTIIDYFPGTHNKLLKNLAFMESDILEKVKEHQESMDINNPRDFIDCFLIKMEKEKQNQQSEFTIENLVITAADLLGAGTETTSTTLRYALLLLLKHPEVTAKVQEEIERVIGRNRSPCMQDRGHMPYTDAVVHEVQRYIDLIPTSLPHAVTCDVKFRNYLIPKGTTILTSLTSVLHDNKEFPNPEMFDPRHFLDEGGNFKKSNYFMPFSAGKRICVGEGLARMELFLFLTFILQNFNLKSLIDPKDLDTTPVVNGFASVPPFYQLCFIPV

Consider `CN(C)C(=O)c1cccc(S(=O)(=O)N2CCS[C@H]2C(=O)O[C@@H](Cc2c(Cl)c[n+]([O-])cc2Cl)c2ccc(OC(F)F)c(OCC3CC3)c2)c1`, for which the Drug uptake in the series with Lung [1] is reported as 0.22 nmol/g. Besides, the IC50 in series [2] was found to be 53 pM. This molecule also registered an inhibition in vivo at 0.1 µmol/kg in the series on Rattus norvegicus [3] of 50%. Further, the remaining at 1 h, 1 µM in series [4] is 98%. The Activity at Cytochrome P450 2C19 came out at 69%; in the series filed under Rattus norvegicus [10], 60%; in [11] it was 94%. The MRT last at 24 h in series [5] was determined as 1.33 h. In the series with Rattus norvegicus [6], the inhibition result was “Dose-dependent effect”. Moreover, in the series with Rattus norvegicus [6], the ED50 came out at 0.04 µmol/kg. Also, the AUClast in the series on Lung [7] is 65.27 nmol·h/g. Further, the remaining at 1 h, 10 µM in [8] stood at 51%. Also, in the series on Rattus norvegicus [9], the inhibition result was “Active”.
For the molecule `CN(C)C(=O)c1cccc(S(=O)(=O)N2CCC[C@H]2C(=O)O[C@@H](Cc2c(Cl)c[n+]([O-])cc2Cl)c2ccc(OC(F)F)c(OCC3CC3)c2)c1` (relative stereo), the Drug uptake in the series on Lung [1] was determined as 0.128 nmol/g. Also, the IC50 in series [2] was found to be 37.8 pM. Also, in [4], the remaining at 1 h, 1 µM came out at 108%. The MRT last at 24 h in series [5] was determined as 1.08 h. Further, in the series with Rattus norvegicus [6], the inhibition result was “Dose-dependent effect” and the ED50 was determined as 0.1 µmol/kg. This molecule returned an AUClast in the series on Lung [7] of 49.65 nmol·h/g. Also, in [12], the Drug metabolism entry is listed as “Metabolite_Notdetected”. In addition, the remaining at 1 h, 10 µM in series [8] amounted to 78%. Also, the Activity in series [13] was found to be 50%. Further, the Activity in series [11] was determined as 76%.
